Reference: PubChem BioAssay AID2300 (The Scripps Research Institute Molecular Screening Center, 2010)
Screen size: about 320,000 compounds; about 380 (0.12%) were called active. The list comes from a sample in which actives are over-represented; it also holds similar structures and randomly drawn compounds. A number with no mark means an inactive call.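 The calls were made as follows: active = percent inhibition above the cutoff of mean plus 3 SD of all tested compounds, set per screening campaign (cut at about 20% in these data); inactive = the rest.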

molecular target: Photoreceptor-specific nuclear receptor (Homo sapiens) (UniProt Q9Y5X4); assay: disruption of NR2E3 corepressor interaction – biochemical, TR-FRET, GST-NR2E3, biotin-RetCOR, NR2E3 agonist project, primary screen (AID 2300); conditions: 1536-well, at 4.78 µM, stronger effect = higher value;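 also: 0% = DMSO wells and 100% = biotin wells as full block of FRET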
Sequence (Q9Y5X4 whole entry, looked up, the tested form may be a part): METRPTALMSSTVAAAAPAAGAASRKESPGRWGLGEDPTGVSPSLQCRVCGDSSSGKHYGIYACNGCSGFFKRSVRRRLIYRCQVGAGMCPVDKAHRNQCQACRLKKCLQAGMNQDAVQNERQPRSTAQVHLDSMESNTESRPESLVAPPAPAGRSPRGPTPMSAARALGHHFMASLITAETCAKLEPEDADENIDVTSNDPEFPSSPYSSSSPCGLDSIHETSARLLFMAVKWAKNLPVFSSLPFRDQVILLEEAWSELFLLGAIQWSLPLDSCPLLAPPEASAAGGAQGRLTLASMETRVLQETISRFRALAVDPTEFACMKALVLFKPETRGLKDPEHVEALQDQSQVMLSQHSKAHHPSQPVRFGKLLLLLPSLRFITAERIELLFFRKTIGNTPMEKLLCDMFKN
Procedure, shortened: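 Material – GST-tagged NR2E3 plus biotinylated RetCOR corepressor · Quantity – NR2E3 fusion 1.35 nM · Times – 5 h incubation at 4 °C · Medium – pH 7.5 Tris-based buffer · Technique – TR-FRET, Eu(K)-anti-GST donor, streptavidin-D2 acceptor, ex 340, em 617/671 nm · Benchmarks – high control biotin, low control 0.6% DMSO · Format – 1536-well plates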

In order of rising inhibition of corepressor binding:
1. N=c1n(CCc2ccccc2)c2ccccc2n1Cc1ccccc1F  -5.83%
2. Cc1ccc(C(=O)COC(=O)c2cccc(N3C(=O)c4c(C)nc5ccccc5c4C3=O)c2)cc1C  -4.34%
3. O=C(/C=N/O)Nc1ccccc1  -4.21%
4. CCN(CC)Cc1csc2ccc(Br)cc12  -3.8%
5. CCOc1ccc(CCNC(=O)C2=C(C)C(=O)OC23CCC(C)CC3)cc1OCC (stereo unspecified)  -3.37%
6. CCc1ccc(S(=O)(=O)Nc2cc3c(cc2N2CCCCC2)n(C)c(=O)c(=O)n3C)cc1  -2.2%
7. CCCOC1CCCN(Cc2cn(C)nc2-c2ccccc2F)C1 (stereo unspecified)  -1.73%
8. O=C1C(=O)N(CCN2CCOCC2)C(c2ccccn2)/C1=C(/O)c1ccc(Cl)cc1 (stereo unspecified)  -1.05%
9. O=C(COc1coc(CN2CCN(c3ccccc3F)CC2)cc1=O)N1CCc2ccccc21  -1.02%
10. Cc1cc(C)n(CC(C)NCc2c(C(=O)N3CCOCC3)nc3c(C)cccn23)n1 (stereo unspecified)  -0.74%
11. O=C(C(Cc1ccccc1)n1cccc1)N1CCN(C2CCCCC2)CC1 (stereo unspecified)  -0.53%
12. O=C(CCN1C(=O)c2ccncc2C1=O)Nc1cc(F)ccc1F  -0.36%
13. CCCOn1c(-n2nc(C)cc2C)nc2ccccc2c1=O  -0.33%
14. CCCC(=O)N1CCC(CCC(=O)NC2CC2)CC1  0.01%
15. CCOc1cc(C2/C(=C(/O)c3ccc(S(=O)(=O)N4CCCCC4)cc3)C(=O)C(=O)N2CCOC)ccc1O (stereo unspecified)  0.08%
16. CN(C(=O)CSc1nnc(Nc2ccccc2)s1)C1CCS(=O)(=O)C1 (stereo unspecified)  0.29%
17. CC1C(=O)Nc2ccccc2N1C(=O)c1c(F)cccc1F (stereo unspecified)  0.31%
18. O=C(NCCCN1CCOCC1)C1CCCN(S(=O)(=O)N2CCCCC2)C1 (stereo unspecified)  0.58%
19. O=C(CCc1ccc(S(=O)(=O)N2CCOCC2)cc1)Nc1ccc2ccccc2c1  0.61%
20. O=C(COC(=O)c1ccc(NS(=O)(=O)c2cccs2)cc1O)Nc1ccc(F)cc1  0.61%
21. CN(Cc1ccccc1F)C(=O)C(Cc1ccccc1)NC(=O)c1ccccc1 (stereo unspecified)  0.68%
22. CC1CCN(S(=O)(=O)c2ccc3c(c2)n(C)c(=O)n3C)CC1  0.8%
23. CCOc1cc(C(=O)Nc2ccc(S(=O)(=O)Nc3cnc4ccccc4n3)cc2)cc(OCC)c1OCC  0.9%
24. CCOC(=O)c1c(NC(=O)CN2C(=O)NC3(CCC(C)CC3)C2=O)sc(C)c1CC (stereo unspecified)  1.08%
25. Cc1ccc(S(=O)(=O)NC2(C(F)(F)F)NC(=O)N(CCc3ccccc3)C2=O)cc1 (stereo unspecified)  1.1%
26. O=C(Nc1cc(S(=O)(=O)N2CCOCC2)ccc1Cl)c1cc(=O)c2ccccc2o1  1.24%
27. COc1ccc(NC(=O)CN2C(=O)C(c3ccccc3)=NC23CCCCCC3)cc1OC  1.4%
28. Cc1ccc(-c2nc(CSCC(=O)NC3CCN(Cc4ccccc4)CC3)c(C)o2)cc1  1.78%
29. CCOc1cc(NC(=S)NCCCOC)c(OCC)cc1NC(=O)c1ccco1  1.79%
30. O=C1C(=O)N(CCCN2CCOCC2)C(c2ccc([N+](=O)[O-])cc2)/C1=C(\O)c1ccc2c(c1)OCCO2 (stereo unspecified)  2.15%
31. CCc1cc2c(SCC(=O)Nc3ncc(Cl)c(C)c3Cl)ncnc2s1  2.24%
32. COc1cc(C(=O)NCC(c2ccco2)N2CCCC2)ccc1OCc1ccccc1 (stereo unspecified)  2.49%
33. COc1ccc(C(C(=O)NC2CCCCC2)N(C(=O)CCl)c2ccccc2Cl)cc1 (stereo unspecified)  3.2%
34. CCCCCCSc1nsc(N)n1  3.46%
35. COc1ccc2c3c1O[C@H]1C[C@@H](O)C=C[C@@]31CCN(C)C2  4.69%
36. COc1ccc(-c2cc(C(=O)N/N=C/c3cccnc3)c3ccccc3n2)c(OC)c1  6.06%
37. O=C(NCc1ccccn1)c1ccc2nc(-c3ccco3)c(-c3ccco3)nc2c1  9.85%

In the case of CN(Cc1ccccc1)Cc1ccccc1F, the inhibition of corepressor binding is reported as 24.1% (active).
In the case of O=C1C(=O)N(CCN2CCOCC2)C(c2cccc(Cl)c2)/C1=C(/O)c1ccc2c(c1)OCO2 (stereo unspecified), the inhibition of corepressor binding is reported as 31.6% (active).
In the case of COCCNC(=O)Nc1ccc2nc(-c3ccco3)c(-c3ccco3)nc2c1, the inhibition of corepressor binding is reported as 30.4% (active).
For CC[N+](C)(CC)CCC[n+]1c(-c2ccccc2)c2cc(N)ccc2c2ccc(N)cc21, the inhibition of corepressor binding was 41.5% (active).
